Bioassay records from PubChem BioAssay.
Autophagy mod = autophagy modulators in MEF cells, primary screen, imaging, high-content, MEF GFP-LC3 | 190,000 tested, 0.98% active | calls only at 10 µM (by protocol) | MEF GFP-LC3 puncta imaging; test concentration mostly 10 µM;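 active means percentage of spot-positive cells more than 3 SD above its plate mean, without a fluorescence outlier flag or 80% toxicity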;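 further: spot-positive cell cutoff set from DMSO-treated cells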
Dynein transport = inhibitors of GR-EGFP nuclear translocation, primary screen, dynein cargo transport inhibitor project, imaging, high-content, 3617.4 mouse cells; test concentration mostly 20 µM; stimulated with dexamethasone, 1 µM; hits give low values; z-score, hits read low; 220,000 tested, 0.47% active; AID 1381, 2008;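 active means plate z-score of nuclear minus cytoplasmic receptor signal below a set negative limit, without overly bright fluorescence or cell loss, cut at about -3.5 in these data, passing the limit was not always enough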;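 further: z-score of nuclear minus cytoplasmic ring GR-EGFP intensity difference per well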
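Buffer or medium: Induction medium lacking tetracycline, stripped serum | Also added: Dexamethasone agonist, 1.0 µM final, for 30 min | Timing: 48 h induction, 1 h compound, 30 min dex at 37 °C | Detection: Formaldehyde fixation, Hoechst nuclear stain, 10x automated fluorescence imaging | Measure: Nuclear versus cytoplasmic GR-EGFP signal, averaged per well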
HCT116 bCat-KO = primary screen for growth suppressors in beta-catenin knockout HCT116 cells (colon tumor, human); viability, % at 10 µM; HCT116 beta-catenin knockout viability, CellTiter-Glo, 60 h; hits give low values; 140,000 tested, 1.5% active;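 active means viability at or under a set limit, the compound median less 4 SD, cut at about 6% in these data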;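 further: 0% = Hyamine 1622 control at 20 µM and 100% = untreated cell control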
sdo1 growth = growth rescue of sdo1-depleted yeast, primary screen, S. cerevisiae, bone marrow failure model. S. cerevisiae sdo1-depleted JHY4D growth rescue, OD600 30 h; hits give high values; pdr5 snq2 efflux-pump mutant strain. z-score at 10 µM. 140,000 tested, 0.21% active. AID 817, 2007;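 active means z-score above 3 at both the 24 hr and the 30 hr optical density reads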;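 further: z-score against mean and SD of all compound wells on the same plate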
PTEN del growth = growth suppression of PTEN-null HCT116, primary screen, cell-based, CellTiter-Glo. HCT116 PTEN-null viability, 60 h; hits give low values. viability, % at 10 µM. 140,000 tested, 1.2% active. AID 827, 2007;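 active means viability at or below a set limit, 4 SD under the median of all tested compounds, cut at about 3.7% in these data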;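 further: PTEN knockout HCT116 line with beta catenin targeted HCT116 as companion control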
Active calls of the source: *. A selection: hits, their analogues and other compounds. The true share with any hit is near 2.2%.

For CCOC(=O)c1ccc2c(c1)N(CC)/C(=C\C=C1/SC(=S)N(CC)C1=O)N2CC the results were Autophagy mod inactive and Dynein transport -6*.
For Cc1ccccc1-c1ncc(CN2CCN(C3CCCC3)C(CCO)C2)cn1 (centres undefined) the results were Autophagy mod inactive and Dynein transport -1.
`CC(C)CCNC(=O)C(c1ccco1)N(C(=O)Cn1nnc2ccccc21)c1ccc2c(c1)OCO2` (centres undefined) gave Autophagy mod inactive, Dynein transport 1.1, HCT116 bCat-KO 3.1*, sdo1 growth -0.31 and PTEN del growth 3.3*.
`Cc1noc(/C=C/c2ccc(-c3ccccc3Cl)o2)c1[N+](=O)[O-]` gave Autophagy mod active, Dynein transport -0.75, HCT116 bCat-KO 97, sdo1 growth -0.62 and PTEN del growth 94.
`C(=N\Nc1ncnc2nc[nH]c12)/c1cccs1` gave Autophagy mod inactive and Dynein transport -0.51.
CN(C)S(=O)(=O)c1ccc2c(c1)c(=O)c(C(=O)N1CCN(c3ccccn3)CC1)cn2C was read as Autophagy mod inactive, Dynein transport 0.43, HCT116 bCat-KO 91, sdo1 growth 0.93 and PTEN del growth 88.
Screening O=C(O)c1csc(N/N=C/c2ccc(Br)cc2)n1 returned Autophagy mod active and Dynein transport 0.51.
COc1ccc(/C=C(\C#N)C(=O)OCC(=O)NC2CC2)cc1 was read as Autophagy mod inactive and Dynein transport 0.7.
O=C(Nc1nnc(-c2ccco2)s1)c1ccccc1 was read as Autophagy mod inactive, Dynein transport -0.48, HCT116 bCat-KO 99, sdo1 growth -0.3 and PTEN del growth 103.
Screening O=C(Nc1ccc(S(=O)(=O)N2CCCCC2)cc1)c1ccc(CN2CCOCC2)cc1 returned Autophagy mod inactive, Dynein transport -0.94, HCT116 bCat-KO 5.9*, sdo1 growth 0.53 and PTEN del growth 10.
Screening O=C(NCc1ccco1)c1cc2nc(-c3ccc4c(c3)OCO4)cc(C(F)(F)F)n2n1 returned Autophagy mod inactive, Dynein transport 3.3, HCT116 bCat-KO 95, sdo1 growth -0.02 and PTEN del growth 94.
Cc1c(CCOC(=O)C23CC4CC(CC(C)(C4)C2)C3)sc[n+]1Cc1ccccc1 was read as Autophagy mod inactive, Dynein transport -1.3, HCT116 bCat-KO 2.9*, sdo1 growth -0.85 and PTEN del growth 5.
Screening Cc1cc(N/N=C/c2c(O)ccc3ccccc23)nc(-c2ccccc2O)n1 returned Autophagy mod inactive, Dynein transport -0.078, HCT116 bCat-KO 2.9*, sdo1 growth -0.69 and PTEN del growth 4.
CC(C)(C)S(=O)(=O)c1nc2ccccc2s1 was read as Autophagy mod inactive, Dynein transport 0.93, HCT116 bCat-KO 91, sdo1 growth 0.34 and PTEN del growth 96.
For CCCCN(C)CCNC(=O)c1nn(-c2ccc(OC)cc2)c(=O)c2c1c1ccccc1n2C the results were Autophagy mod active and Dynein transport -0.11.
`CCC(=O)Nc1nc(-c2ccccc2)ns1` gave Autophagy mod inactive, Dynein transport 1.8, HCT116 bCat-KO 84, sdo1 growth 0.58 and PTEN del growth 99.
`Cc1cccc(NC(=O)C(=O)NCC2CCCO2)c1` (centres undefined) gave Autophagy mod inactive and Dynein transport 1.1.
`Cn1ccnc1C1CCCCN1Cc1nc(Cc2ccccc2F)no1` (centres undefined) gave Autophagy mod inactive and Dynein transport 0.35.
COc1ccc(CN2CCN(CC(O)Cn3c4ccccc4c4ccccc43)CC2)cc1 (centres undefined) was read as Autophagy mod inactive, Dynein transport -1.1, HCT116 bCat-KO 16, sdo1 growth -2.4 and PTEN del growth 14.
For Cc1ccc(C(=O)Oc2ccc(Cl)c3cccnc23)cc1[N+](=O)[O-] the results were Autophagy mod inactive, Dynein transport -1, HCT116 bCat-KO 4.5*, sdo1 growth -2.3 and PTEN del growth 10.
Screening Cc1ccc2c(c1)-c1nc3ccccc3cc1C2=NC1CCCCC1 returned Autophagy mod inactive, Dynein transport -0.39, HCT116 bCat-KO 8, sdo1 growth -1.6 and PTEN del growth 2.8*.
`O=c1c(Br)c(N2CCCC2)cnn1-c1ccccc1` gave Autophagy mod inactive, Dynein transport 0.72, HCT116 bCat-KO 103, sdo1 growth -0.46 and PTEN del growth 102.
For CC(C)C(=O)N1CCN(c2ccc(NC(=O)c3ccc4c(c3)OCCO4)cc2Cl)CC1 the results were Autophagy mod inactive, Dynein transport -0.73, HCT116 bCat-KO 1.3*, sdo1 growth -0.81 and PTEN del growth 1.7*.
Screening Nc1nc(Cl)cc(N2CCC(c3cc(-c4ccc(Cl)cc4Cl)n[nH]3)CC2)n1 returned Autophagy mod inactive, Dynein transport -0.0096, HCT116 bCat-KO 3.2*, sdo1 growth -2.4 and PTEN del growth 4.
Screening Cc1nc(SCC(=O)c2cc3ccccc3oc2=O)c(C#N)c(-c2ccccc2)c1C(=O)Nc1ccccc1 returned Autophagy mod inactive, Dynein transport 0.094, HCT116 bCat-KO 1.4*, sdo1 growth -0.27 and PTEN del growth 1.7*.
O=C(C#Cc1ccccc1)c1cccc([N+](=O)[O-])c1 was read as Autophagy mod inactive, Dynein transport 0.16, HCT116 bCat-KO 2.4*, sdo1 growth -2.9 and PTEN del growth 2.1*.
For CC(=O)NC(c1ccccc1)c1c(O)ccc2ccccc12 (centres undefined) the results were Autophagy mod inactive and Dynein transport 1.1.
For CC1=NOC(=O)/C1=C\c1ccc(-c2ccc(Cl)c(C(=O)O)c2)o1 the results were Autophagy mod inactive and Dynein transport -0.57.
COc1ccc(Sc2cc(C(F)(F)F)nc(-c3ccccn3)n2)cc1 was read as Autophagy mod inactive, Dynein transport 0.57, HCT116 bCat-KO 59, sdo1 growth -1.3 and PTEN del growth 59.
For CC(C)(C)OC(=O)N[C@@H](Cc1ccccc1)c1nnc(SCC(N)=O)o1 the results were Dynein transport -0.39.
O=C(COc1ccccc1-c1ccccc1)N/N=C/c1cccc2ccccc12 was read as Autophagy mod active, Dynein transport 0.48, HCT116 bCat-KO 4.3*, sdo1 growth -0.63 and PTEN del growth 4.
Oc1ccc(COCc2ccccc2)c2cccnc12 was read as Autophagy mod inactive, Dynein transport 0.59, HCT116 bCat-KO 3.9*, sdo1 growth 0.21 and PTEN del growth 2.3*.
`Oc1ccc(/C=N/Nc2cc(N3CCOCC3)nc(N3CCOCC3)n2)cc1O` gave Autophagy mod inactive, Dynein transport -0.52, HCT116 bCat-KO 3.0*, sdo1 growth 1.4 and PTEN del growth 4.
